M5 ag – CHRM5 agonism in calcium assay | CHO-K1 hM5 cells, Fluo-8 calcium fluorescence; 0% DMSO wells, 100% maximal acetylcholine response | P08912 | 360,000 tested, 0.19% active | activation, % at 3 µM;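 active means activation above the run's mean over test compounds plus 3 SD, cut at about 23% in these data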;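 further: signal is peak over basal fluorescence ratio across the kinetic read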
Target sequence (P08912 whole entry, looked up): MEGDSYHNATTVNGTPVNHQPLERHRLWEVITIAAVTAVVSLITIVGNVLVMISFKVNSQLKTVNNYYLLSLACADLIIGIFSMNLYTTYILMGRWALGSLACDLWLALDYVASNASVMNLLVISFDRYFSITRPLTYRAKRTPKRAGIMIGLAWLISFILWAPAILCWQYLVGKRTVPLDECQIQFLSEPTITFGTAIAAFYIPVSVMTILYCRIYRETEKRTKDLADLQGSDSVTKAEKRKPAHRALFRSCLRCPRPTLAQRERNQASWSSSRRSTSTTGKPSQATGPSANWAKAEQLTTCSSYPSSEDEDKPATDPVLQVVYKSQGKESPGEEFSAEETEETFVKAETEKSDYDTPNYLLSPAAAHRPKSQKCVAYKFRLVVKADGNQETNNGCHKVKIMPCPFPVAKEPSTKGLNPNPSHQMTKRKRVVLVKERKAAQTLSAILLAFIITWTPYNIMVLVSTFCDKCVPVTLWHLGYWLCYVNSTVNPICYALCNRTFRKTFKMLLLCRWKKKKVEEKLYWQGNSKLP
CHRM4 antagonist – antagonists of human muscarinic M4 receptor (CHRM4) | P08173 | CHO-hM4 cells, ACh EC80, Fluo-8 calcium fluorescence | inhibition, % at 3 µM | 360,000 tested, 0.73% active | AID 624125;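 active means inhibition above its plate's cutoff, the mean inhibition of sample wells plus 3 SD, cut at about 27% in these data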;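 further: 0% = acetylcholine EC80 with DMSO and 100% = DMSO without agonist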
M5 antag – blocks acetylcholine activation of human M5 receptor. P08912. CHO-hM5 cells, Fluo-8 calcium fluorescence, ACh EC80. inhibition, % at 3 µM. 360,000 tested, 0.59% active. AID 624040;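 active means inhibition above a per-plate cutoff, the mean of that plate's test compounds plus 3 SD, cut at about 27% in these data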;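 further: 0% = acetylcholine EC80 with DMSO and 100% = DMSO without agonist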
CHRM4 PAM – positive allosteric modulators of human muscarinic M4 receptor; CHO-K1 hM4/Gqi5, Fluo-8 calcium fluorescence, ACh EC20; 0% = ACh EC20, 100% = maximal ACh; 360,000 tested, 0.4% active; activation, % at 3 µM; AID 624126;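 active means activation above its plate's cutoff, the mean activation of sample wells plus 3 SD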
CHRM4 agonist – CHRM4 agonism in calcium assay; activation, % at 3 µM; CHO-K1 hM4/Gqi5, Fluo-8 calcium fluorescence; vehicle 0%, full acetylcholine response 100%; AID 624127; 360,000 tested, 0.14% active;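 active means activation above the run mean over all test wells plus 3 SD, cut at about 32% in these data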;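 further: peak over basal fluorescence ratio per well then scaled between controls; 0% = DMSO wells and 100% = acetylcholine at EC100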
CHRM5 PAM – potentiates acetylcholine response at human M5 receptor; CHO-K1 hM5, Fluo-8 calcium, ACh EC20 PAM; 0% = ACh EC20, 100% = ACh EC100; AID 624038; P08912; activation, % at 3 µM; 360,000 tested, 0.3% active;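 active means activation above the run cutoff, the mean activation of all test compounds plus 3 SD, cut at about 18% in these data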
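Measured by: Fluo-8 calcium fluorescence; material: human M5 receptor in CHO-K1 cells; schedule: Post-acetylcholine fluorescence recording 140 s; benchmarks: low control EC20 acetylcholine (0%), high control EC100 acetylcholine (100%); read-out: Max/basal fluorescence ratio as % of EC20–EC100 ACh window; compound: single dose, 3 µM nominal final test concentration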
* marks the source's active call; other numbers are inactive results. An excerpt weighted towards active compounds, which were near 1.8% of everything screened.

SMILES | M5 ag | CHRM4 antagonist | M5 antag | CHRM4 PAM | CHRM4 agonist | CHRM5 PAM
CC(=O)c1ccc(Nc2nc3ccccc3nc2NS(=O)(=O)c2cccs2)cc1 | -1.6 | -4.5 | 5.2 | -2.6 | 1.8 | -5.6
Cc1ccc(C2(C)NC(=O)N(CC(=O)Nc3nc(-c4ccccn4)cs3)C2=O)cc1 (centres undefined) | 15.2 | -14.8 | 4.1 | -2.0 | 9.6 | -5.0
COc1ccccc1CNC(=O)CSc1cc(=O)n(C)c2ccccc12 | -0.6 | 8.9 | 5.6 | -1.9 | 0.8 | -0.8
C/C(CC1CC(COCC(C)C)OC1=O)=N\Nc1nc(-c2ccccc2)cs1 (centres undefined) | 0.0 | 29.9* | 0.7 | -1.3 | 0.6 | -1.6
COc1ccccc1C(CNC(=O)c1cccc(S(=O)(=O)NCc2ccccc2)c1)N(C)C (centres undefined) | -10.6 | 6.2 | 38.9* | -5.9 | 1.4 | -33.3
Cc1ccc2nc(SC(C)C(=O)N3CCOCC3)[nH]c2c1 (centres undefined) | 0.6 | 1.1 | 6.9 | 31.1* | 4.3 | 2.8
O=C1O[C@H]([C@@H](O)CO)C(O)=C1O | 69.7* | -10.6 | -5.3 | -0.8 | 8.8 | -20.4
CC(=O)C(=Cc1ccc(Cl)cc1)C(=O)c1ccccc1 | -6.8 | 24.1 | 1.8 | -12.9 | 2.0 | 21.6*
CCCCNC(=O)C1c2ccccc2OCC(=O)N1Cc1ccccc1 (centres undefined) | 1.2 | -10.5 | -16.3 | 22.7* | 0.9 | 12.2
CCOC(=O)Cn1c2c(c(=N)c3c1CCC3)CCC2 | -3.9 | 9.2 | -6.4 | 0.4 | 0.3 | 4.0
CCOC(=O)N1CCN(C(=O)CCNS(=O)(=O)c2ccc(C)c(C)c2)CC1 | -3.6 | -27.1 | 4.0 | 4.0 | 0.5 | -3.0
C=CCSc1nc2ccsc2c(=O)n1-c1cccnc1 | -0.3 | 2.5 | -11.4 | 1.4 | 1.3 | 8.0
Cc1occc1C(=O)NNC(=O)Nc1ccc(F)cc1F | 1.6 | 3.3 | -2.5 | -4.9 | 1.1 | -3.3
COC(=O)C1=C(C)N(c2ccccc2)C(=S)NC1c1ccccc1C(F)(F)F (centres undefined) | -8.0 | -0.3 | -12.0 | 14.9 | -2.4 | -10.6
C=CC[N+]1(CC#CCOC(c2ccccc2)c2ccccc2)CCOCC1 | -7.3 | 9.7 | 0.7 | -11.4 | -0.1 | 0.1
N#CCCn1nc(-c2ccccc2)cc1Nc1ccccc1NC(=O)c1cccs1 | -2.5 | -8.7 | -13.8 | -6.5 | 5.8 | 21.5*
Cc1ccc(/C=N/N2CCN(Cc3ccccc3)CC2)o1 | -5.3 | 8.8 | 5.1 | 0.7 | 1.0 | -2.6
c1ccc(-c2cc(-c3nc4ccccc4[nH]3)c3ccccc3n2)cc1 | 0.0 | 24.1 | 28.6* | -17.1 | 12.4 | -18.2
Cc1cc(C)cc(C(O)c2ncc(-c3ccccc3Cl)[nH]2)c1 (centres undefined) | 0.3 | 0.9 | 2.1 | 3.4 | -0.1 | -1.1
Oc1ccc(-c2[nH]ncc2-c2cnn(-c3ccccc3)c2)c(O)c1 | -2.8 | -0.2 | 11.9 | 1.1 | 1.2 | 2.7
O=c1c2ccccc2n2c(-c3cccc(F)c3)nnc2n1Cc1ccccc1 | -0.8 | 1.0 | 9.0 | 21.2* | 1.4 | -3.1
O=C(CN1C(=O)NC2(CCCC2)C1=O)NNC(=O)c1ccc(Br)cc1 | 3.7 | -15.9 | -0.2 | 24.6* | 1.1 | -0.2
COc1ccc(N=C2C(=O)Nc3ccccc32)cc1 | 1.5 | 4.1 | 3.2 | -1.3 | -0.2 | -0.2
Cc1ccc(NC(=O)CCNC(=O)Cn2cnc3ccccc3c2=O)cc1F | -3.2 | -5.4 | 9.7 | 2.8 | 2.6 | -1.9
O=C(Nc1ccc2oc(=O)ccc2c1)c1cccnc1Cl | -1.1 | 8.9 | -3.5 | -4.0 | 0.3 | -1.0
SMILES | M5 ag | CHRM4 antagonist | M5 antag | CHRM4 PAM | CHRM4 agonist | CHRM5 PAM
Cc1ccccc1NS(=O)(=O)c1cc(OCC(N)=O)c(C)cc1Cl | 6.8 | 0.6 | 2.0 | 0.8 | 1.1 | 10.6
Cc1ccc[n+](CC(=O)Nc2cc(C(F)(F)F)ccc2Cl)c1 | -6.7 | 1.1 | -3.0 | 0.4 | 0.1 | 0.7
CCCCOC(=O)CSc1nc(N)c(C#N)c(-c2ccc(OCC)cc2)c1C#N | -0.9 | 9.5 | 6.2 | -3.5 | -0.1 | 0.1
CC(=O)N1CC(C)Oc2ccc(S(=O)(=O)NC(CC(=O)O)c3cc(C)ccc3C)cc21 (centres undefined) | -4.2 | -0.8 | 0.5 | 3.2 | 3.2 | 0.0
c1csc(CCNc2ncnc3sc4c(c23)CCC4)c1 | 5.5 | 11.0 | 32.3* | -3.6 | 14.3 | -20.4
O=C(C1CCC(C(=O)N2CCc3ccccc32)CC1)N1CCc2ccccc21 (centres undefined) | -4.3 | -3.5 | -1.4 | -2.3 | -0.2 | -0.9
CCCN(CC1CC1)C(=O)CSc1ncnc2sccc12 | -5.7 | -7.5 | 12.2 | -3.1 | 6.0 | -4.3
Nc1nc2ccccc2cc1C(=O)NCCCCc1ccccc1 | 8.3 | 14.2 | 27.7* | -7.6 | 16.8 | -23.4
Cn1c(CN2CCCCC2)nc2cc(NS(=O)(=O)c3ccc(Cl)cc3)ccc21 | 18.7 | 1.1 | -0.3 | 3.1 | 43.0* | -5.7
COc1cccc(NC(=S)N(Cc2ccc(C(=O)O)cc2)Cc2ccc(OC)c(OC)c2)c1 | 3.1 | 8.8 | -3.0 | 19.7* | 1.0 | 2.9
CN1CCC(OC(c2ccccc2)c2ccc(Cl)cc2)C1 (centres undefined) | -9.6 | 57.8* | 88.7* | -10.2 | 4.6 | -41.1
Cc1cc(C)c(CN2CCN(C(=O)Cn3ccc(N)nc3=O)CC2)c(C)c1 | -6.4 | -9.0 | 5.6 | 13.2 | 0.7 | -2.4
CCOC(=O)Cc1csc(N/N=C/c2ccccc2)n1 | -2.4 | -12.1 | -6.4 | 24.0* | 6.6 | 17.8
COc1cc(C=O)ccc1OCC(=O)N1CCCC1 | -0.9 | -0.8 | -17.7 | 4.5 | 1.7 | 20.1*
Nc1c(C(=O)C2CC2)sc2nc(-c3ccccc3)cc(C(F)(F)F)c12 | 1.7 | -1.1 | 1.3 | 5.3 | 1.7 | 20.1*
COc1ccc(Cc2nnc(NC(=O)CSc3ccccc3)s2)cc1OC | 28.5* | -6.4 | -2.7 | 1.4 | 14.0 | -1.1
CN(C)CC/C=C1\c2ccccc2COc2ccccc21 | -1.3 | 66.7* | 97.8* | -18.2 | 2.0 | -18.5
CCNC(=O)C1CCCN(C(=O)c2ccc3c(c2)OCO3)CC1 (centres undefined) | 0.4 | -0.1 | -0.8 | 2.6 | 0.4 | 1.7
O=C(CSc1ncnc2[nH]ncc12)Nc1nc(-c2ccc(F)c(F)c2)cs1 | 9.9 | 31.3* | 10.4 | -20.0 | 20.0 | -15.4

Compound activity as filed in PubChem BioAssay.
